ChEMBL document CHEMBL3608275, “Synthesis, nicotinic acetylcholine receptor binding, in vitro and in vivo pharmacology properties of 3'-(substituted pyridinyl)-deschloroepibatidine analogs” (Bioorg Med Chem, 2015)

Assays:
[1] = target: Neuronal acetylcholine receptor subunit alpha-7 (Rattus norvegicus) (UniProt Q05941); experiment: Agonist activity at rat alpha7 nAChR expressed in Xenopus laevis oocytes assessed as mean current response at 100 uM by two-electrode voltage clamp electrophysiology assay relative to acetylcholine; type: cell-based
Chain of Neuronal acetylcholine receptor subunit alpha-7 (Rattus norvegicus) (Q05941 whole entry): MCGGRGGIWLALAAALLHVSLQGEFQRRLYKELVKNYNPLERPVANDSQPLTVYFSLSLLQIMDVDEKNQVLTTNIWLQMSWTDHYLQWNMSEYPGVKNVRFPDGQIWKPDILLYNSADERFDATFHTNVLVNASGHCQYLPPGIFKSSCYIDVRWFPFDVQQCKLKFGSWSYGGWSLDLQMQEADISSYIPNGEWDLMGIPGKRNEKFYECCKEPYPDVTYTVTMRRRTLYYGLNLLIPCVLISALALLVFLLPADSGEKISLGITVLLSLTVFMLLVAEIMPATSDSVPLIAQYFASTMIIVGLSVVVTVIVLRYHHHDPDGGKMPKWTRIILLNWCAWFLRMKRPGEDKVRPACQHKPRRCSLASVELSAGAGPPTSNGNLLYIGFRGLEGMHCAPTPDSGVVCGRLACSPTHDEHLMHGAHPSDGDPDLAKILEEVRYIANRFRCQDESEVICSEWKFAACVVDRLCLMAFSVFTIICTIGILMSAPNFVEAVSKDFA

Mus musculus [2] = experiment: Antinociceptive activity in sc dosed mouse assessed as reduction of body rectal temperature; type: functional
Mus musculus [3] = experiment: Antinociceptive activity in intratracheally dosed mouse assessed as maximum latency after 5 mins by tail-flick assay; settings: inhaled or nasal
Mus musculus [4] = experiment: Antinociceptive activity in sc dosed mouse assessed as jumping or licking of paw behavior after 5 mins by hot-plate test
Mus musculus [5] = experiment: Antinociceptive activity in sc dosed mouse assessed as spontaneous locomotor activity measured for 10 mins; type: functional
[6] = target: T1, Neuronal acetylcholine receptor; alpha4/beta2 (Rattus norvegicus) (UniProt P09483+P12390); experiment: Agonist activity at rat alpha4beta2 nAChR expressed in Xenopus laevis oocytes assessed as mean current response at 100 uM by two-electrode voltage clamp electrophysiology assay relative to acetylcholine; type: cell-based
[7] = target: T2, Neuronal acetylcholine receptor; alpha3/beta4 (Rattus norvegicus) (UniProt P04757+P12392); experiment: Agonist activity at rat alpha3beta4 nAChR expressed in Xenopus laevis oocytes assessed as mean current response at 100 uM by two-electrode voltage clamp electrophysiology assay relative to acetylcholine; type: cell-based
Mus musculus [8] = experiment: Antinociceptive activity in mouse assessed as maximum latency at 10 mg/kg, administered as intratracheally after 5 mins by tail-flick assay; type: functional
Mus musculus [9] = experiment: Antinociceptive activity in mouse assessed as jumping or licking of paw behavior at 10 mg/kg, sc after 5 mins by hot-plate test; type: functional
Mus musculus [10] = experiment: Antinociceptive activity in mouse assessed as inhibition of nicotine-induced antinociception at 1000 ug/kg, sc after 5 mins by hot-plate test; type: functional
[11] = target: Neuronal acetylcholine receptor subunit alpha-7 (Rattus norvegicus, UniProt Q05941); experiment: Antagonist activity at rat alpha7 nAChR expressed in Xenopus laevis oocytes assessed as inhibition of acetylcholine-induced mean current response by two-electrode voltage clamp electrophysiology assay; type: cell-based
Chain of Neuronal acetylcholine receptor subunit alpha-7 (Q05941 whole entry): as above
Summary of the method: (§1)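 Rat nAChRs in Xenopus oocytes under two-electrode voltage clamp. […] IC50 is taken from concentration-inhibition curves.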

[12] = target: T1, Neuronal acetylcholine receptor; alpha4/beta2 (Rattus norvegicus); experiment: Antagonist activity at rat alpha4beta2 nAChR expressed in Xenopus laevis oocytes assessed as inhibition of acetylcholine-induced mean current response by measuring remaining current at 100 uM by two-electrode voltage clamp electrophysiology assay relative to control; values are per cent of control
[13] = target: T3, Neuronal acetylcholine receptor; alpha4/beta2 (Rattus norvegicus, UniProt P09483+P12390); experiment: Antagonist activity at rat alpha4beta2 nAChR expressed in Xenopus laevis oocytes assessed as inhibition of acetylcholine-induced mean current response by two-electrode voltage clamp electrophysiology assay; type: cell-based; summary of the method: as §1
T3 sequence (P09483 whole entry): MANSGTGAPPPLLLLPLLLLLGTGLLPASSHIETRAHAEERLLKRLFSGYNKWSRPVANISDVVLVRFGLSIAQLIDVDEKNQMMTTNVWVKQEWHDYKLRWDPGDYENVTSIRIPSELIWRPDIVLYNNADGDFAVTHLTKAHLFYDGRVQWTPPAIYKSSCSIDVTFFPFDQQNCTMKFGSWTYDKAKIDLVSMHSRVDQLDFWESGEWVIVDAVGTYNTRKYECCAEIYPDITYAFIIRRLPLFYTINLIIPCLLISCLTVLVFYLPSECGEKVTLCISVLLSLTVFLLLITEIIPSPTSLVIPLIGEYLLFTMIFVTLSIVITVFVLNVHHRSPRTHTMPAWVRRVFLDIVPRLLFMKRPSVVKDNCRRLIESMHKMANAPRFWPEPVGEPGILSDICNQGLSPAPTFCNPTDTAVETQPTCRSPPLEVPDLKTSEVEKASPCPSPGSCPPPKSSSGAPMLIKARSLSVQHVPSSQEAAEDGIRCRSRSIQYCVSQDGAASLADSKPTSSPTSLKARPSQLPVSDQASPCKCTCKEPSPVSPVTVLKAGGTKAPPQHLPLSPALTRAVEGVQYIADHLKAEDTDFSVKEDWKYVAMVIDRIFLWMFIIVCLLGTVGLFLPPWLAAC
T3 sequence (P12390 whole entry): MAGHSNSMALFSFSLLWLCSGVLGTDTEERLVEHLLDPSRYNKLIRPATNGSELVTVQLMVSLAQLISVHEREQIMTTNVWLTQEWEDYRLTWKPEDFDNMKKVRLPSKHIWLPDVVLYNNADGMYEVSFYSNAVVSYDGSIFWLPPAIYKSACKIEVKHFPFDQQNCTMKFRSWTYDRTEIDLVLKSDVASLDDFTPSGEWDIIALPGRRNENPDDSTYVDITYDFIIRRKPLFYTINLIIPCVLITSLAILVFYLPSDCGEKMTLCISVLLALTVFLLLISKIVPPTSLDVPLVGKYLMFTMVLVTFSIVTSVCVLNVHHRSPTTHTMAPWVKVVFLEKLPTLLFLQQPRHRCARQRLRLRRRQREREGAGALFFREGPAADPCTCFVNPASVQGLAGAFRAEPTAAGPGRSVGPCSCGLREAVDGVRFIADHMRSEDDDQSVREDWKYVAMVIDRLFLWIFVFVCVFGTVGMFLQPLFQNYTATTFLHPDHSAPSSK

[14] = target: T2, Neuronal acetylcholine receptor; alpha3/beta4 (Rattus norvegicus); experiment: Antagonist activity at rat alpha3beta4 nAChR expressed in Xenopus laevis oocytes assessed as inhibition of acetylcholine-induced mean current response by measuring remaining current at 100 uM by two-electrode voltage clamp electrophysiology assay relative to control; values are per cent of control
[15] = target: T3, Neuronal acetylcholine receptor; alpha4/beta2; experiment: Displacement of [3H]-epibatidine from alpha4beta2 nAChR in rat cerebral cortex homogenates after 4 hrs by liquid scintillation counting; type: tissue-based
[16] = target: Neuronal acetylcholine receptor; alpha3/beta4 (Rattus norvegicus, UniProt P04757+P12392); experiment: Antagonist activity at rat alpha3beta4 nAChR expressed in Xenopus laevis oocytes assessed as inhibition of acetylcholine-induced mean current response by two-electrode voltage clamp electrophysiology assay; type: cell-based; summary of the method: as §1
Chain of Neuronal acetylcholine receptor; alpha3/beta4 (P04757 whole entry): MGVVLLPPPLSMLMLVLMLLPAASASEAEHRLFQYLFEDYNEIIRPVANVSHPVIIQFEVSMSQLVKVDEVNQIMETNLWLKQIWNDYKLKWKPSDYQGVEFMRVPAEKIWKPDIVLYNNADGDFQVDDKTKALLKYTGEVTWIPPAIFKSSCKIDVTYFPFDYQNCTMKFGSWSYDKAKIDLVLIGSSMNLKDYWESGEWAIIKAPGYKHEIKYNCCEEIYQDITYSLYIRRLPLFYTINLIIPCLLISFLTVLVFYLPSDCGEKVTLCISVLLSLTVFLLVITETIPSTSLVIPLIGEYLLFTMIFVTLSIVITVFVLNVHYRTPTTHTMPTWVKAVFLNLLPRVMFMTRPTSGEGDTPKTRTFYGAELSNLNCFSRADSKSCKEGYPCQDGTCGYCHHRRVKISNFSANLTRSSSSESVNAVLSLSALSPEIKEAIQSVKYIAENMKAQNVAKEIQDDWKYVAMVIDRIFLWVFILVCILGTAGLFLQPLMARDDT
Chain of Neuronal acetylcholine receptor; alpha3/beta4 (P12392 whole entry): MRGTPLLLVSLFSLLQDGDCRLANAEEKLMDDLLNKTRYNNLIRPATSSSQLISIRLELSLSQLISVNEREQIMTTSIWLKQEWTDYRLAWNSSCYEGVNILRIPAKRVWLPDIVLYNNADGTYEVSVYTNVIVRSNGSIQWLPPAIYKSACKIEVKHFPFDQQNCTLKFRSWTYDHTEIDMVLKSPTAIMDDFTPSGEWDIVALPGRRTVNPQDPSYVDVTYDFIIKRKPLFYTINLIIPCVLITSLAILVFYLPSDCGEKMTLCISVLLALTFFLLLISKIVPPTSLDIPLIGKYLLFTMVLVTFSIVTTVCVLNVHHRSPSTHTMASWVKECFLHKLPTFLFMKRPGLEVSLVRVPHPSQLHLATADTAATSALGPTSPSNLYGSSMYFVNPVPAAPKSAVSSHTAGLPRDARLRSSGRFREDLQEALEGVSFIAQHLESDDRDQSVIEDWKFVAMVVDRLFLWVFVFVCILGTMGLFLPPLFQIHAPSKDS

Mus musculus [17] = experiment: Antinociceptive activity in intratracheally dosed mouse assessed as inhibition of nicotine-induced antinociception after 5 mins by tail-flick assay; type: functional
[18] = target: Neuronal acetylcholine receptor subunit alpha-7 (Rattus norvegicus) (UniProt Q05941); experiment: Antagonist activity at rat alpha7 nAChR expressed in Xenopus laevis oocytes assessed as inhibition of acetylcholine-induced mean current response by measuring remaining current at 100 uM by two-electrode voltage clamp electrophysiology assay relative to control; values are per cent of control
Mus musculus [19] = experiment: Antinociceptive activity in mouse assessed as spontaneous locomotor activity at 10 mg/kg, sc measured for 10 mins; type: functional
Mus musculus [20] = experiment: Antinociceptive activity in mouse assessed as reduction of body rectal temperature at 10 mg/kg, sc; type: functional; set-up: scale not given: the % may be the effect or the level left
Mus musculus [21] = experiment: Antinociceptive activity in sc dosed mouse assessed as inhibition of nicotine-induced antinociception after 5 mins by hot-plate test; type: functional
Mus musculus [22] = experiment: Antinociceptive activity in mouse assessed as inhibition of nicotine-induced antinociception at 10000 ug/kg, sc after 5 mins by hot-plate test; type: functional

SMILES	Activity [1] [%]	ED50 (Mus musculus [2]) [mg/kg]	ED50 (Mus musculus [5]) [mg/kg]	Activity [6] [%]	Activity [7] [%]	Activity (Mus musculus [8]) [%]	Activity (Mus musculus [9]) [%]	inhibition in vivo at 1 mg/kg (Mus musculus [10]) [%]	IC50 [11] [µM]	residual activity [12] [%]	IC50 [13] [nM]	residual activity [14] [%]	Ki [15] [nM]	IC50 [16] [µM]	AD50 (Mus musculus [17]) [µg/kg]	residual activity [18] [%]	other results
Clc1ccc([C@H]2C[C@H]3CC[C@H]2N3)cn1	150	0.004	0.001	131	97	–	–	–	–	–	–	–	–	–	–	–	ED50 (Mus musculus [3]): 0.006 mg/kg; ED50 (Mus musculus [4]): 0.004 mg/kg
Fc1ccc(-c2cncc([C@H]3C[C@H]4CC[C@H]3N4)c2)cn1 (racemic)	0	2.78	0.69	0	5.5	10	10	10	60	7.9	1300	41	0.13	33	2	36	–
c1cc(-c2cncc([C@H]3C[C@H]4CC[C@H]3N4)c2)ccn1 (racemic)	8.1	5	1.76	1	9.5	7	4	20	179	3.9	7100	11	0.22	23	39	69	–
Fc1cc(-c2cncc([C@H]3C[C@H]4CC[C@H]3N4)c2)ccn1 (racemic)	5.7	5.2	1.78	0	9.5	13	34	46	233	8.1	2900	18	0.18	23	1.2	90	–
Clc1cc(-c2cncc([C@H]3C[C@H]4CC[C@H]3N4)c2)ccn1 (racemic)	8.1	6.2	1.6	0	6.5	10	30	36	97	5.7	11000	10	0.29	20	110	47	–
Nc1cc(-c2cncc([C@H]3C[C@H]4CC[C@H]3N4)c2)ccn1 (racemic)	12	–	–	0	1.2	1	5	32	–	5.2	–	4.2	0.38	–	1	44	Activity (Mus musculus [19]): 20%; Activity (Mus musculus [20]): 0%
COc1cc(-c2cncc([C@H]3C[C@H]4CC[C@H]3N4)c2)ccn1 (racemic)	16	10	–	0	6.1	14	50	–	114	4	1200	7.2	0.094	13	0.3	47	AD50 (Mus musculus [21]): 900 µg/kg
c1cncc(-c2cncc([C@H]3C[C@H]4CC[C@H]3N4)c2)c1 (racemic)	5.8	7	3	0	4.5	3	14	–	117	5.3	6400	14	0.81	22	0.68	59	AD50 (Mus musculus [21]): 2000 µg/kg
Clc1ccc(-c2cncc([C@H]3C[C@H]4CC[C@H]3N4)c2)cn1 (racemic)	4.8	5.5	0.56	0	3.1	8	17	10	66	4.8	2700	12	0.12	24	0.5	38	–
Nc1ccc(-c2cncc([C@H]3C[C@H]4CC[C@H]3N4)c2)cn1 (racemic)	7	–	–	0	0	3	14	–	–	5.7	–	5.4	0.9	–	1.5	46	Activity (Mus musculus [19]): 20%; inhibition in vivo at 10 mg/kg (Mus musculus [22]): 50%; Activity (Mus musculus [20]): 0%
COc1ccc(-c2cncc([C@H]3C[C@H]4CC[C@H]3N4)c2)cn1 (racemic)	1.2	5.5	0.56	0	2.4	8	17	10	30	4.5	1800	8.4	0.27	8.2	0.5	18	–
CN1CCC[C@H]1c1cccnc1 [NICOTINE]	43	1	0.5	40	37	–	–	–	–	–	–	–	–	–	–	–	ED50 (Mus musculus [3]): 1.3 mg/kg; ED50 (Mus musculus [4]): 0.65 mg/kg
c1cnc2cc3c(cc2n1)[C@@H]1CNC[C@H]3C1 [VARENICLINE]	74	2.8	2.1	13	66	11	10	–	–	–	–	–	–	–	0.2	–	AD50 (Mus musculus [21]): 470 µg/kg
